From ChEMBL document CHEMBL1123425, “Potential antitumor agents. 46. Structure-activity relationships for acridine monosubstituted derivatives of the antitumor agent N-[2-(dimethylamino)ethyl]-9-aminoacridine-4-carboxamide” (1986)

Experiments:
L1210 [1] = experiment: In vitro cytotoxicity against L1210 leukemia cells.; type: functional; settings: Mus musculus, read-out: ID50 (the source's name)
Summary of the method: (§1)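 Cultured L1210 murine leukemia or HCT-8 human colon carcinoma cells were incubated with drug for 70 h. ID50 is the drug concentration (nM) that reduced cell number to 50% of untreated controls.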

Mus musculus = experiment: In vivo optimal i.p. dose administered on days 1, 5, and 9 after i.p. inoculation of (10E6) P388 leukemia cells.; type: functional
Summary of the method: (§2)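 Mice received 10⁶ P388 leukemia cells i.p. Drug was dissolved in 0.1 mL of 30% v/v ethanol/water and given i.p. on days 1, 5 and 9 after inoculation. The optimal dose is expressed in mg/kg per day.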

HCT-8 = experiment: In vitro cytotoxicity against HCT-8 human colon carcinoma cells.; type: functional; settings: read-out: ID50 (the source's name); summary of the method: as §1
P388 [2] = experiment: Evaluated in vivo against P388 leukemia cells ( percent increase in life span of treated animals over that of control groups of tumor bearing untreated animals.); type: functional, Mus musculus
P388 [3] = experiment: Evaluated in vivo against P388 leukemia cells ( percent increase in life span of treated animals over that of control groups of tumor bearing untreated animals.); k = no activity at all dose levels up to acutely toxic ones; type: functional, organism-based; settings: Mus musculus; summary of the method: as §2
L1210 [4] = experiment: In vitro cytotoxicity against L1210 leukemia cells; type: functional; settings: Mus musculus, read-out: ID50 (the source's name); summary of the method: as §1

Row | SMILES | IC50 (L1210 [1]) | OD (Mus musculus) | IC50 (HCT-8) | ILS (P388 [2]) | ILS (P388 [3]) | IC50 (L1210 [4])
1 | COc1cc(C(=O)NCCN(C)C)c2nc3ccccc3c(N)c2c1 | 2.9 nM | 5.9 mg/kg/day | 32 nM | 72% | – | –
2 | COc1ccc2c(N)c3cccc(C(=O)NCCN(C)C)c3nc2c1 | – | 8.9 mg/kg/day | – | – | No activity | –
3 | CN(C)CCNC(=O)c1cccc2c(N)c3c(Cl)cccc3nc12 | 250 nM | 20 mg/kg/day | 360 nM | – | No activity | –
4 | CN(C)CCNC(=O)c1ccc(Cl)c2c(N)c3ccccc3nc12 | 4.8 nM | 8.9 mg/kg/day | 360 nM | 29% | – | –
5 | COc1ccc2c(N)c3ccccc3nc2c1C(=O)NCCN(C)C | 300 nM | 20 mg/kg/day | 780 nM | – | No activity | –
6 | Cc1cccc2c(N)c3cccc(C(=O)NCCN(C)C)c3nc12 | 0.47 nM | 2.6 mg/kg/day | 11 nM | 107% | – | –
7 | CN(C)CCNC(=O)c1cccc2c(N)c3ccccc3nc12 | – | 4.5 mg/kg/day | 66 nM | – | – | 15 nM
8 | Cc1ccc2c(N)c3cccc(C(=O)NCCN(C)C)c3nc2c1 | – | 2.6 mg/kg/day | 120 nM | 20% | – | –
9 | CN(C)CCNC(=O)c1cc(Cl)cc2c(N)c3ccccc3nc12 | 300 nM | 20 mg/kg/day | 325 nM | – | No activity | –
10 | COc1cccc2nc3c(C(=O)NCCN(C)C)cccc3c(N)c12 | 220 nM | 45 mg/kg/day | 486 nM | – | No activity | –
11 | COc1ccc2nc3c(C(=O)NCCN(C)C)cccc3c(N)c2c1 | 670 nM | 13.3 mg/kg/day | 600 nM | – | No activity | –
12 | COc1ccc(C(=O)NCCN(C)C)c2nc3ccccc3c(N)c12 | 0.55 nM | 8.9 mg/kg/day | 19 nM | 27% | – | –
13 | CN(C)CCNC(=O)c1cccc2c(N)c3cc(Cl)ccc3nc12 | 722 nM | 13.3 mg/kg/day | 485 nM | – | No activity | –
14 | Cc1cc(C(=O)NCCN(C)C)c2nc3ccccc3c(N)c2c1 | 590 nM | 30 mg/kg/day | 425 nM | – | No activity | –
15 | Cc1ccc2nc3c(C(=O)NCCN(C)C)cccc3c(N)c2c1 | – | 13.3 mg/kg/day | 485 nM | – | No activity | –
16 | Cc1cccc2nc3c(C(=O)NCCN(C)C)cccc3c(N)c12 | 340 nM | 8.9 mg/kg/day | 250 nM | – | No activity | –
17 | CN(C)CCNC(=O)c1cccc2c(N)c3ccc(Cl)cc3nc12 | 105 nM | 8.9 mg/kg/day | 245 nM | – | No activity | –
18 | CN(C)CCNC(=O)c1cccc2c(N)c3cccc(Cl)c3nc12 | 2.9 nM | 2.6 mg/kg/day | 33 nM | 81% | – | –
19 | COc1cccc2c(N)c3cccc(C(=O)NCCN(C)C)c3nc12 | 4.3 nM | 3.9 mg/kg/day | 89 nM | 81% | – | –
